Assay results of several laboratories.
Protocols differ between the studies behind these lines. In brackets after ≈: the same amount, converted by molar mass.
Organism: Staphylococcus epidermidis
Effect on: microbial growth

SMILES | assay | system | conditions | quantity | result
Cc1ccc2[nH]nc(-c3nnc(Nc4ccc(C)c(C)c4)s3)c2c1 |  | ATCC12228 |  | MIC | 172 µg/mL (≈ 512 µM)
CC[C@H]1OC(=O)[C@H](C)[C@@H](O[C@H]2C[C@@](C)(OC)[C@@H](O)[C@H](C)O2)[C@H](C)[C@@H](O[C@@H]2O[C@H](C)C[C@H](N(C)C)[C@H]2O)[C@](C)(O)C[C@@H](C)/C(=N\OCOCCOC)[C@H](C)[C@@H](O)[C@]1(C)O |  | MRSE | clinical isolate | MIC90 | > 128 µg/mL
Cc1ccc2[nH]nc(-c3nnc(Nc4ccc(Cl)c(Cl)c4)s3)c2c1 |  | ATCC12228 |  | MIC | 187 µg/mL (≈ 498 µM)
CN[C@H](CC(C)C)C(=O)N[C@H]1C(=O)N[C@@H](CC(N)=O)C(=O)N[C@H]2C(=O)N[C@H]3C(=O)N[C@H](C(=O)N[C@H](C(=O)O)c4cc(O)cc(O)c4-c4cc3ccc4O)[C@H](O)c3ccc(c(Cl)c3)Oc3cc2cc(c3O[C@@H]2O[C@H](CO)[C@@H](O)[C@H](O)[C@H]2O[C@H]2C[C@](C)(N)[C@H](O)[C@H](C)O2)Oc2ccc(cc2Cl)[C@H]1O |  |  | clinical isolate | MIC | 0.78 µg/mL (≈ 0.538 µM)
Cc1c2c(nn1C)CSCc1cc(n(C)n1)CSc1cc(c3ccccc3c1)OCCCc1c(C(=O)O)n(C)c3c-2c(Cl)ccc13 | broth dilution |  | clinical isolate | MIC50 | 12.5 µM
CN[C@H](CC(C)C)C(=O)N[C@H]1C(=O)N[C@@H](CC(N)=O)C(=O)N[C@H]2C(=O)N[C@H]3C(=O)N[C@H](C(=O)N[C@H](C(=O)O)c4cc(O)cc(O)c4-c4cc3ccc4O)[C@H](O)c3ccc(c(Cl)c3)Oc3cc2cc(c3O[C@@H]2O[C@H](CO)[C@@H](O)[C@H](O)[C@H]2O[C@H]2C[C@](C)(N)[C@H](O)[C@H](C)O2)Oc2ccc(cc2Cl)[C@H]1O | broth dilution |  | clinical isolate | MIC50 | 1 µg/mL
CNC(C)C1CCC(N)C(OC2C(N)CC(N)C(OC3OCC(C)(O)C(NC)C3O)C2O)O1 (stereo not shown) | broth dilution |  |  | MIC | 1 µg/mL (≈ 2.09 µM)
C=C[C@]1(C)C[C@@H](OC(=O)CS[C@@H]2C[C@H]3CC[C@@H](C2)N3C)[C@]2(C)[C@H](C)CC[C@]3(CCC(=O)[C@H]32)[C@@H](C)[C@@H]1O |  |  | clinical isolate | MIC90 | 0.0625 µg/mL (≈ 0.121 µM)
Cc1ccc2[nH]nc(-c3nnc(Nc4ccc(F)cc4Cl)s3)c2c1 |  | ATCC12228 |  | MIC | 118 µg/mL (≈ 328 µM)
CCn1cc(C(=O)O)c(=O)c2cc(F)c(N3CCNCC3)cc21 |  |  | clinical isolate | MIC | 0.2 µg/mL (≈ 0.626 µM)
